Common to all, as to format: functional
Assay [1] deals with Candida albicans. Description: Antifungal activity against Candida albicans isolate O with CAI genotype by broth microdilution method. The essentials:
(§1)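 CLSI (formerly NCCLS) M27-A2 broth microdilution with fluconazole and itraconazole against clinical C. albicans isolates grouped by source (oral or vaginal) and CAI genotype. Trays incubated at 35°C for 24 h. MIC read as the lowest drug concentration giving a prominent drop in turbidity (50% growth inhibition) versus the drug-free control well. C. albicans ATCC 90028 and C. parapsilosis ATCC 22019 used as quality controls. Group values reported as geometric mean MIC50.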
In general terms: Broth dilution looks for growth in wells or tubes with falling amounts of substance.

For assay [2], the system named is Candida albicans. Put plainly: Antifungal activity against Candida albicans isolate V1 with CAI genotype by broth microdilution method. The essentials:
as §1

Assay [3] concerns Candida albicans. Put plainly: Antifungal activity against Candida albicans isolate V2 with CAI genotype by broth microdilution method. In a few lines:
as §1

The subject of assay [4] is Candida albicans. Put plainly: Antifungal activity against Candida albicans isolate V3 with CAI genotype by broth microdilution method. In a few lines: as §1
The test system of assay [5] is Candida albicans. Description: Antifungal activity against Candida albicans isolate V4 with CAI genotype by broth microdilution method. The essentials: as §1
Assay [6] concerns Candida albicans. Description: Antifungal activity against Candida albicans isolate V5 with CAI genotype by broth microdilution method. In a few lines:
as §1

Converted amounts (≈) assume the structure as drawn.

As a reminder, the MIC50 is an inhibitory concentration at the 50% level, which refers to growth in some studies and to a panel of isolates in others. A lower MIC50 goes with greater potency. As for `CCC(C)n1ncn(-c2ccc(N3CCN(c4ccc(OCC5COC(Cn6cncn6)(c6ccc(Cl)cc6Cl)O5)cc4)CC3)cc2)c1=O` (configuration not stated) [ITRACONAZOLE], the MIC50 against Candida albicans [1] amounted to 0.074 µg/mL (≈ 0.105 µM); against Candida albicans [2], 0.111 µg/mL (≈ 0.157 µM); in the assay with Candida albicans [3] it was 0.058 µg/mL (≈ 0.0822 µM); with Candida albicans [4] it was 0.107 µg/mL (≈ 0.152 µM); in the assay on Candida albicans [5] it was 0.255 µg/mL (≈ 0.361 µM); against Candida albicans [6], 0.297 µg/mL (≈ 0.421 µM).
For `OC(Cn1cncn1)(Cn1cncn1)c1ccc(F)cc1F` [FLUCONAZOLE], the MIC50 against Candida albicans [1] was determined as 0.356 µg/mL (≈ 1.16 µM); in the assay on Candida albicans [2], 0.375 µg/mL (≈ 1.22 µM); against Candida albicans [3], 0.218 µg/mL (≈ 0.712 µM); against Candida albicans [4], 0.735 µg/mL (≈ 2.4 µM); in the assay with Candida albicans [5], 2.04 µg/mL (≈ 6.67 µM); against Candida albicans [6], 3.36 µg/mL (≈ 11 µM).

Values taken from ChEMBL document CHEMBL1275258, “Correlation between azole susceptibilities, genotypes, and ERG11 mutations in Candida albicans isolates associated with vulvovaginal candidiasis in China” (2010).
